Assay results from ChEMBL document CHEMBL6071188, “Synthesis and In Vivo Profiling of Desymmetrized Antimalarial Trioxolanes with Diverse Carbamate Side Chains” (ACS Med Chem Lett, 2024).
≈ marks a conversion by molar mass, not a printed value.

Assays:
Plasmodium berghei [1] = experiment: Antiplasmodial activity against Plasmodium berghei infected in female Swiss Webster mouse model assessed as cure rate at 40 mg/kg, po measured upto 30 days relative to control; type: functional; conditions: time <= 30 day
[2] = Solubility of the compound in PBS buffer at pH 7.4; type: physicochemical
[3] = Metabolic stability in human liver microsomes assessed as intrinsic clearance; type: ADME, Microsome; conditions: for microsomal intrinsic clearance: microsomes; for microsomal CLint: liver microsomes, read-out: CLH
Plasmodium berghei [4] = experiment: Antiplasmodial activity against Plasmodium berghei infected in female Swiss Webster mouse model assessed as survival at 10 mg/kg, po administered once daily for 2 days and measured upto 30 days; type: functional; conditions: time 30 day
In short: (§1)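 Female Swiss Webster mice (~20 g) infected ip with 10^6 P. berghei-infected erythrocytes from a donor mouse. Dosing by oral gavage once daily for 1–2 days starting 1 h post-inoculation, in 10% DMSO/50% PEG400/40% of 20% HP-β-CD in water. Five mice per arm. Daily Giemsa smears from day 7, counting infected cells per 1000 erythrocytes. Body weight tracked. Euthanasia at >50% parasitemia or >15% weight loss. Followed to day 30; cure means no parasitemia at day 30. Survival reported as the day of the longest-surviving mouse.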

[5] = Toxicity in female Swiss Webster mouse infected with Plasmodium berghei assessed as drug tolerance at 10 mg/kg, po administered once daily for 2 days and measured upto 30 days; type: organism-based; conditions: in vivo, 720 h, time 30 day; in short: as §1
[6] = Toxicity in female Swiss Webster mouse infected with Plasmodium berghei assessed as drug tolerance at 20 mg/kg, […]; type: organism-based; conditions: in vivo, po
Plasmodium berghei [7] = experiment: Antiplasmodial activity against Plasmodium berghei infected in female Swiss Webster mouse model assessed as survival at 20 mg/kg, po administered once daily for 1 day

SMILES | solubility kinetic [2] | microsomal intrinsic clearance [3] | Survival (Plasmodium berghei [4]) | Activity [5] | also measured
NCCC1CCN(C(=O)O[C@@H]2CCC[C@]3(C2)OOC2(O3)C3CC4CC(C3)CC2C4)CC1 (some centres undefined) | – | – | – | – | Activity (Plasmodium berghei [1]): 20%
NCC1CCN(C(=O)O[C@H]2CCC[C@@]3(C2)OOC2(O3)C3CC4CC(C3)CC2C4)CC1 (some centres undefined) | 112 µM (≈ 47.1 µg/mL) | 69.6 µL/min/mg | – | – | –
CS(=N)(=O)CCNC(=O)O[C@H]1CCC[C@@]2(C1)OOC1(O2)C2CC3CC(C2)CC1C3 (some centres undefined) | 129 µM (≈ 55.3 µg/mL) | 319 µL/min/mg | – | – | –
N[C@H]1CC[C@H](NC(=O)O[C@H]2CCC[C@@]3(C2)OOC2(O3)C3CC4CC(C3)CC2C4)CC1 (some centres undefined) | – | 28.2 µL/min/mg | – | – | –
CCC1(O)CN(C(=O)O[C@@H]2CCC[C@]3(C2)OOC2(O3)C3CC4CC(C3)CC2C4)C1 (some centres undefined) | 58.7 µM (≈ 23.9 µg/mL) | 480 µL/min/mg | – | – | –
N[C@@H]1CCN(C(=O)O[C@@H]2CCC[C@]3(C2)OOC2(O3)C3CC4CC(C3)CC2C4)C1 (some centres undefined) | 167 µM (≈ 65.5 µg/mL) | 45.8 µL/min/mg | – | – | Activity (Plasmodium berghei [1]): 20%
CC(C)C1(O)CN(C(=O)O[C@@H]2CCC[C@]3(C2)OOC2(O3)C3CC4CC(C3)CC2C4)C1 (some centres undefined) | 15.9 µM (≈ 6.7 µg/mL) | 392 µL/min/mg | – | – | –
N[C@@H]1CCCN(C(=O)O[C@H]2CCC[C@@]3(C2)OOC2(O3)C3CC4CC(C3)CC2C4)C1 (some centres undefined) | 129 µM (≈ 52.4 µg/mL) | 52.7 µL/min/mg | – | – | –
NCCC1CCN(C(=O)O[C@H]2CCC[C@@]3(C2)OOC2(O3)C3CC4CC(C3)CC2C4)CC1 (some centres undefined) | 117 µM (≈ 50.8 µg/mL) | 92.7 µL/min/mg | – | – | –
NCC1CCN(C(=O)O[C@@H]2CCC[C@]3(C2)OOC2(O3)C3CC4CC(C3)CC2C4)CC1 (some centres undefined) | – | – | – | – | Activity (Plasmodium berghei [1]): 20%
CC1(O)CN(C(=O)O[C@H]2CCC[C@@]3(C2)OOC2(O3)C3CC4CC(C3)CC2C4)C1 (some centres undefined) | 137 µM (≈ 53.9 µg/mL) | – | 4 days | Non-Toxic | –
NC1(CNC(=O)O[C@H]2CCC[C@@]3(C2)OOC2(O3)C3CC4CC(C3)CC2C4)COC1 (some centres undefined) | 87.7 µM (≈ 35.8 µg/mL) | 135 µL/min/mg | 9 days | Non-Toxic | –
NC1CCN(C(=O)O[C@H]2CCC[C@@]3(C2)OOC2(O3)C3CC4CC(C3)CC2C4)CC1 (some centres undefined) | 118 µM (≈ 48 µg/mL) | – | 11 days | Non-Toxic | Activity [6]: Non-Toxic; Survival (Plasmodium berghei [7]): 9 days; microsomal CLint [3]: 11.8 µL/min/mg
CS(=N)(=O)CCNC(=O)O[C@@H]1CCC[C@]2(C1)OOC1(O2)C2CC3CC(C2)CC1C3 (some centres undefined) | 128 µM (≈ 54.9 µg/mL) | 243 µL/min/mg | – | – | –
CS(=O)(=O)C1CN(C(=O)O[C@H]2CCC[C@@]3(C2)OOC2(O3)C3CC4CC(C3)CC2C4)C1 (some centres undefined) | 81.1 µM (≈ 35.8 µg/mL) | 851 µL/min/mg | – | – | –
N=S(=O)(CCNC(=O)O[C@H]1CCC[C@@]2(C1)OOC1(O2)C2CC3CC(C2)CC1C3)C1CC1 (some centres undefined) | 234 µM (≈ 106 µg/mL) | 450 µL/min/mg | 6 days | Non-Toxic | –
NC1(CNC(=O)O[C@H]2CCC[C@@]3(C2)OOC2(O3)C3CC4CC(C3)CC2C4)CCCC1 (some centres undefined) | 13.4 µM (≈ 5.64 µg/mL) | 25.3 µL/min/mg | 14 days | Non-Toxic | –
CC(C)(CN)CNC(=O)O[C@@H]1CCC[C@]2(C1)OOC1(O2)C2CC3CC(C2)CC1C3 (some centres undefined) | – | – | – | – | microsomal CLint [3]: 14.3 µL/min/mg
NC1CN(C(=O)O[C@H]2CCC[C@@]3(C2)OOC2(O3)C3CC4CC(C3)CC2C4)C1 (some centres undefined) | 101 µM (≈ 38.2 µg/mL) | < 11.6 µL/min/mg | – | – | Activity [6]: Non-Toxic; Survival (Plasmodium berghei [7]): 5 days
NC1(CNC(=O)O[C@H]2CCC[C@@]3(C2)OOC2(O3)C3CC4CC(C3)CC2C4)CCC1 (some centres undefined) | 162 µM (≈ 65.9 µg/mL) | 24.9 µL/min/mg | 13 days | – | –
N[C@@H]1CCN(C(=O)O[C@H]2CCC[C@@]3(C2)OOC2(O3)C3CC4CC(C3)CC2C4)C1 (some centres undefined) | – | 58.7 µL/min/mg | – | – | –
O=C(NCC1(O)COC1)O[C@H]1CCC[C@@]2(C1)OOC1(O2)C2CC3CC(C2)CC1C3 (some centres undefined) | 112 µM (≈ 45.9 µg/mL) | 333 µL/min/mg | 6 days | Non-Toxic | –
C[S+]([O-])C1CN(C(=O)O[C@@H]2CCC[C@]3(C2)OOC2(O3)C3CC4CC(C3)CC2C4)C1 (some centres undefined) | 138 µM (≈ 58.7 µg/mL) | 516 µL/min/mg | – | – | –

SMILES | solubility kinetic [2] | microsomal intrinsic clearance [3] | Survival (Plasmodium berghei [4]) | Activity [5] | also measured
NC1(CNC(=O)O[C@@H]2CCC[C@]3(C2)OOC2(O3)C3CC4CC(C3)CC2C4)COC1 (some centres undefined) | 122 µM (≈ 49.8 µg/mL) | 23.4 µL/min/mg | 8 days | Non-Toxic | Activity [6]: Non-Toxic; Survival (Plasmodium berghei [7]): 7 days
O=C(NCC1(O)COC1)O[C@@H]1CCC[C@]2(C1)OOC1(O2)C2CC3CC(C2)CC1C3 (some centres undefined) | – | 76.2 µL/min/mg | 6 days | Non-Toxic | –
CCCC1(O)CN(C(=O)O[C@H]2CCC[C@@]3(C2)OOC2(O3)C3CC4CC(C3)CC2C4)C1 (some centres undefined) | 18.2 µM (≈ 7.67 µg/mL) | 683 µL/min/mg | – | – | –
NC1(CNC(=O)O[C@@H]2CCC[C@]3(C2)OOC2(O3)C3CC4CC(C3)CC2C4)CCCC1 (some centres undefined) | 162 µM (≈ 68.1 µg/mL) | 29.9 µL/min/mg | 11 days | Non-Toxic | –
CS(=N)(=O)C1CN(C(=O)O[C@@H]2CCC[C@]3(C2)OOC2(O3)C3CC4CC(C3)CC2C4)C1 (some centres undefined) | 268 µM (≈ 118 µg/mL) | 234 µL/min/mg | – | – | –
CCCC1(O)CN(C(=O)O[C@@H]2CCC[C@]3(C2)OOC2(O3)C3CC4CC(C3)CC2C4)C1 (some centres undefined) | 16.1 µM (≈ 6.79 µg/mL) | 579 µL/min/mg | – | – | –
CC(C)C1(O)CN(C(=O)O[C@H]2CCC[C@@]3(C2)OOC2(O3)C3CC4CC(C3)CC2C4)C1 (some centres undefined) | 15.1 µM (≈ 6.37 µg/mL) | 657 µL/min/mg | – | – | –
NC1(CNC(=O)O[C@H]2CCC[C@@]3(C2)OOC2(O3)C3CC4CC(C3)CC2C4)CC1 (some centres undefined) | 143 µM (≈ 56.1 µg/mL) | 37.4 µL/min/mg | 11 days | Non-Toxic | Activity [6]: Non-Toxic; Survival (Plasmodium berghei [7]): 11 days
CS(=N)(=O)C1CN(C(=O)O[C@H]2CCC[C@@]3(C2)OOC2(O3)C3CC4CC(C3)CC2C4)C1 (some centres undefined) | 142 µM (≈ 62.6 µg/mL) | 431 µL/min/mg | – | – | –
O=C(O[C@@H]1CCC[C@]2(C1)OOC1(O2)C2CC3CC(C2)CC1C3)N1CCNCC1 (some centres undefined) | 144 µM (≈ 56.5 µg/mL) | – | – | – | microsomal CLint [3]: 39.4 µL/min/mg
O=C(O[C@H]1CCC[C@@]2(C1)OOC1(O2)C2CC3CC(C2)CC1C3)N1CC(O)(C(F)(F)F)C1 (some centres undefined) | 10.8 µM (≈ 4.83 µg/mL) | 211 µL/min/mg | – | – | –
CCC1(O)CN(C(=O)O[C@H]2CCC[C@@]3(C2)OOC2(O3)C3CC4CC(C3)CC2C4)C1 (some centres undefined) | 41.5 µM (≈ 16.9 µg/mL) | 638 µL/min/mg | – | – | –
NC1(CNC(=O)O[C@@H]2CCC[C@]3(C2)OOC2(O3)C3CC4CC(C3)CC2C4)CCC1 (some centres undefined) | 142 µM (≈ 57.7 µg/mL) | 37.4 µL/min/mg | 13 days | Non-Toxic | –
O=C(O[C@H]1CCC[C@@]2(C1)OOC1(O2)C2CC3CC(C2)CC1C3)N1CCNCC1 (some centres undefined) | 167 µM (≈ 65.5 µg/mL) | 120 µL/min/mg | – | – | –
N=S(=O)(CCNC(=O)O[C@@H]1CCC[C@]2(C1)OOC1(O2)C2CC3CC(C2)CC1C3)C1CC1 (some centres undefined) | 79.3 µM (≈ 36 µg/mL) | 435 µL/min/mg | – | – | –
CC1(O)CN(C(=O)O[C@@H]2CCC[C@]3(C2)OOC2(O3)C3CC4CC(C3)CC2C4)C1 (some centres undefined) | 71.4 µM (≈ 28.1 µg/mL) | – | 7 days | Non-Toxic | –
CN1CCN(C(=O)O[C@H]2CCC[C@@]3(C2)OOC2(O3)C3CC4CC(C3)CC2C4)CC1 (some centres undefined) | 109 µM (≈ 44.3 µg/mL) | – | – | – | –
C[S+]([O-])C1CN(C(=O)O[C@H]2CCC[C@@]3(C2)OOC2(O3)C3CC4CC(C3)CC2C4)C1 (some centres undefined) | 184 µM (≈ 78.3 µg/mL) | 750 µL/min/mg | – | – | –
CS(=O)(=O)C1CN(C(=O)O[C@@H]2CCC[C@]3(C2)OOC2(O3)C3CC4CC(C3)CC2C4)C1 (some centres undefined) | 66.7 µM (≈ 29.5 µg/mL) | 526 µL/min/mg | – | – | –
CC(C)(CN)CNC(=O)O[C@H]1CCC[C@@]2(C1)OOC1(O2)C2CC3CC(C2)CC1C3 (some centres undefined) | 164 µM (≈ 67 µg/mL) | – | – | – | microsomal CLint [3]: 21.4 µL/min/mg
O=C(O[C@@H]1CCC[C@]2(C1)OOC1(O2)C2CC3CC(C2)CC1C3)N1CC(O)(C(F)(F)F)C1 (some centres undefined) | 24.8 µM (≈ 11.1 µg/mL) | 234 µL/min/mg | 9 days | Non-Toxic | –
N[C@@H]1CCCN(C(=O)O[C@@H]2CCC[C@]3(C2)OOC2(O3)C3CC4CC(C3)CC2C4)C1 (some centres undefined) | 74.9 µM (≈ 30.4 µg/mL) | 43.7 µL/min/mg | 12 days | Non-Toxic | –
